We go through 48 sequences from the EternaBench riboswitch data.

The subject of the data set is MS2 coat protein. As to the kind of experiment: apparent Kd, MS2 coat protein; higher = weaker binding; RNA-MaP array; FMN 200 µM where present. The procedure, abridged:
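Each design was made on Illumina sequencing-chip clusters by stalled E. coli RNA polymerase and titrated with SNAP-549-labelled MS2 coat protein from 0.7 or 1.5 nM, doubling to 3 µM, in the absence and then the presence of constant ligand. The buffer was 100 mM Tris-HCl pH 7.5, 80 mM KCl, 4 mM MgCl2, BSA, DTT, yeast tRNA and Tween-20. The apparent Kd is the median of filtered per-cluster fits of binding curves, with green signal normalised to red-channel RNA signal and control-cluster median Fmax.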

[1] abbreviates: designed as: ON switch for flavin mononucleotide, no ligand.
[2] abbreviates: ligand present: flavin mononucleotide, designed as: ON switch for flavin mononucleotide.
[3] abbreviates: designed as: OFF switch for flavin mononucleotide, no ligand.
[4] abbreviates: ligand present: flavin mononucleotide, designed as: OFF switch for flavin mononucleotide.

A word on the apparent Kd: it is the concentration giving half-maximal binding under the conditions of the assay.

For “AAAAAAAAAAGGCAGGAUAUCCAAAAAAAAACAUGAGGAUCACCCAUGUAAAAAAAAAAAAAAUGGGAGAAGGGCCAAAAAAAAAA”, the “apparent Kd” value was 39.2 nM under setting [1] and 14.3 nM under setting [2]. As to “GUUGCUACUGAGGAUAUUAUUCUACCCGACUGAUAAGAAGGCAGUACAUGAGGAUCACCCAUGUGGGUAGCCAG”, the “apparent Kd” value by setting is: under setting [3], 16.7 nM; under setting [4], 22.5 nM.

Turning to “UUAAAUCAUGUAGGAUAUGCAUGGCGAAGCUACGCAGAAGGACAUGAGGAUCACCCAUGUUAUAGCUACUGAGUUCAGUGGCAA”, the “apparent Kd” value turned out to be 107 nM under setting [3] and 231 nM under setting [4]. “CGAUAAAGCUGAGGAUAUGAGAAUAGAAAGAAAUCAGAAGGCAGACAUGAGGAUCACCCAUGUGAGUUCUCGAGAUUACAUGGU”: the “apparent Kd” value under setting [3] is 250 nM and the “apparent Kd” value under setting [4] amounted to 529 nM. Take “UGGUACUAGGGAGGAUAUGGGAAGAUACAUGAGGAUCACCCAUGUUUAAGAAUGCCGAGAGGCAACUAGAAGGCCCUAGUACAU”: the “apparent Kd” value reads like this: under setting [1], 537 nM; under setting [2], 18.7 nM.

Take “AUCUACCUAGGAUAUACAUGAGGAUCACCCAUGUACAGUUUCAUCUAGGGAUACUCACGUAGAAGGAGGUAGAU”: the “apparent Kd” value under setting [3] came out at 36.6 nM and the “apparent Kd” value under setting [4] worked out at 21.5 nM. For the sequence “UUUUAACAUGAGGAUCACCCAUGUGAGGAUAUCGAAAUUUAUAUUAAUAUUAAUAUUUCGAGAAGGCACAUUUU”, the “apparent Kd” value is, setting by setting: under setting [3], 142 nM; under setting [4], 154 nM.

Consider “UUAUUAAGUGUGAGGAUAUGCUGGUCCUUGGAUCAGCAGAAGGCACAUGAGGAUCACCCAUGUACUUUAUAAAU”, for which the “apparent Kd” value under setting [3] came to 15.7 nM and the “apparent Kd” value under setting [4] came to 46.6 nM.

Turning to “GUCAGCUCGUGAGGAUAUACAUGUGCUGGAUACAGCAUUAUAUUUUUCACAUGAGGAUCACCCAUGUAGAAGGCACGAGCUGAU”, the “apparent Kd” value under setting [3] turned out to be 16.6 nM and the “apparent Kd” value under setting [4] is 29.9 nM. Take “ACAUAGUUAGGAUAUGCUGCUCGUCACUUGCGUGAUGAGUAGCAGAAGGAACAUGAGGAUCACCCAUGUAAAGA”: the “apparent Kd” value under setting [3] came out at 29.9 nM and the “apparent Kd” value under setting [4] is 29.5 nM. For the sequence “UGAACUAUGUAGAAGGCCCAUAUUUAUACUUAGGGAGGAUAUACAUGAGGAUCACCCAUGUAUAGAGCAAGUGGACUUGUCACU”, the “apparent Kd” value is, setting by setting: under setting [3], 17.9 nM; under setting [4], 20.2 nM. On the same counts, the results for “AUCAGCUCGUCAGGAUAUACGUCACUGCGUCAGCAGAGUGGUAAGAUCACAUGAGGAUCACCCAUGUAGAAGGGACGAGCUGAU” are 39.5 nM and 421 nM. Take “UGGUCAUGAUCAGGAUAUUAACAUGGGCUACAUUAAGAAGGGAUAGUGAGAUACGAACUACAUGAGGAUCACCCAUGUGUUGUU”: the “apparent Kd” value reads like this: under setting [1], 68.7 nM; under setting [2], 55.4 nM.

With “GGGUACAUCGGAGGAUAUCAUGUAUAGACAUGAGGAUCACCCAUGUCGUACGAGAGUACGGAGAUUGAGAAGGCCGAUGUACCG”, the “apparent Kd” value is, setting by setting: under setting [1], 20.7 nM; under setting [2], 17.3 nM. For the sequence “GCGGCUAGUGCAGGAUAUCGGCGCGUGUAGUGCCGAGAAGGGCACAUGAGGAUCACCCAUGUGAUCAAUCACUGCUAAGGCCGC”, the “apparent Kd” value by setting is: under setting [3], 5.26 nM; under setting [4], 5.4 nM.

Regarding “GUAGCACAAACAAAUGUAACAUGAGGAUCACCCAUGUGUUAUGAGGAUAUGGAUGUGAAGUUAAUCCAGAAGGCAUUAUGCUAC”, the “apparent Kd” value is, setting by setting: under setting [1], 18.6 nM; under setting [2], 11.3 nM.

As for “AUAUUGAUAGUAAGGAUAUGCGUGUGUGUAGUUAUGCAGAAGGUACAUGAGGAUCACCCAUGUAUUAAUGUGUG”, the “apparent Kd” value reads like this: under setting [3], 18.1 nM; under setting [4], 21.6 nM. On the same counts, the results for “AAUGUACUCGGAGGAUAUCCCACAUGAGGAUCACCCAUGUGGGUCACUGAUUCUCGUAUCGUCCGGGAGAAGGCCGAGAACUGA” are 34.6 nM and 111 nM. For “UUUCCCUGUGUGAGGAUAUACUUGUUUGGGUUUUUGUAGAAGGCACAUGAGGAUCACCCAUGUACUCUGUCGUG”, in that order: 23.3 nM and 55.8 nM. On to “GCGAUUUUGUAGAAGGUACGUGAUUAGACAAAGUAAGGAUAUACUGACAUGAGGAUCACCCAUGUAUUAAUAGUUAACAGUCGC”, for which the “apparent Kd” value under setting [1] came to 25.4 nM and the “apparent Kd” value under setting [2] is 14.9 nM. On to “CCAGCUCGUGUUAGGAUAUCCAAGCUGCGGCUGGUGGAGAAGGGACAUGAGGAUCACCCAUGUAAUAAAGAAAA”, for which the “apparent Kd” value runs as follows: under setting [3], 26.4 nM; under setting [4], 31.9 nM. “CGUAGGAUCCAGAAGGCAUGAAACAUGAGGAUCACCCAUGUCAAAUACAUGAGGAUAUGGAUCCUACGAAAAGUGCGAAAGCAC”: the “apparent Kd” value runs as follows: under setting [1], 3.95 nM; under setting [2], 3.84 nM. Regarding “CUAAUGUGAGGAUAUGGUGUUGAUCGCAGGAAGGAGAUGCUCCAGAAGGCACAUGAGGAUCACCCAUGUAGUGA”, the “apparent Kd” value under setting [3] amounted to 70.5 nM and the “apparent Kd” value under setting [4] was 36.7 nM. For “GGAUAGGACAGAGGAUAUACGGCUAGGAGAUACUAGCCACUAUUCCUCACAUGAGGAUCACCCAUGUAGAAGGCUGUCCUAUCG”, in that order: 16.9 nM and 109 nM. For “AGGAAGUGAGGAUAUGCAGUCGCUAGUAGACGCUAGCACUUGUAGAAGGCACAUGAGGAUCACCCAUGUUUAAA”, in that order: 31.3 nM and 36.3 nM. For “GGGCUGUCAGGAUAUCUCGGGCUCGGGUAAAUCUGGGUCUGGGAGAAGGGACAUGAGGAUCACCCAUGUGGCCC”, in that order: 34.3 nM and 37.9 nM.

As to “GUUGGGUGUCAUGUCGCACAUGAGGAUCACCCAUGUAGGAGGUAGGAUAUCCACGAGAAACGAGAGGAGAAGGGCCAUUAGCGU”, the “apparent Kd” value under setting [3] amounted to 19.2 nM and the “apparent Kd” value under setting [4] was 23 nM.

Regarding “GAGUGGUAAAGAGGAUAUGCAUUGUUAUUCACUGCAGAAGGUUUUAACAUGAGGAUCACCCAUGUAGGACUAUUCCUGUGUUUC”, the “apparent Kd” value by setting is: under setting [1], 14.6 nM; under setting [2], 12.5 nM. For “UACCAAUUUUUGGUAUUACACUAUGAGGAUAUCAUAUAUGAAUACAUGAGGAUCACCCAUGUGUGUGAGAAGGCAUAAUUUAUA”, in that order: 28.1 nM and 10.5 nM. As to “AAUUUACAUGAGGAUCACCCAUGUGAGGAUAUGAUACUAUGUACUUCGGUACAUAGUAUCAGAAGGCAUGUGAA”, the “apparent Kd” value amounted to 128 nM under setting [3] and 97.7 nM under setting [4]. With “UUGGACGUCGUAGGAUAUGUAGGGUAUUCCUACAUGAGGAUCACCCAUGUUGACAUGGAAGAAGGACAGAAGGACGAUGUCCAU”, the “apparent Kd” value reads like this: under setting [1], 183 nM; under setting [2], 4.94 nM. Take “ACAUGCGGAUGAGGAUAUUCAUUUAUGAGGAUAGAAGAAGGCAUACAUGAGGAUCACCCAUGUAUACGCAUGAGGAUCCCUUAU”: the “apparent Kd” value was found to be 41.1 nM under setting [3] and 40 nM under setting [4]. “UUUGUCAUCGAGAAGGCCUCAACAUGAGGAUCACCCAUGUUGUAAUAUGGGAGGAUAUCGAUGAUACAGCUACGUUUCGUAGGG”: the “apparent Kd” value runs as follows: under setting [1], 18.1 nM; under setting [2], 5.6 nM. As to “CAGAAGUCAGGAUAUGCAUGGCGGGACUUGCGUCGUGGCGUGCAGAAGGGACAUGAGGAUCACCCAUGUGGAGC”, the “apparent Kd” value amounted to 118 nM under setting [3] and 182 nM under setting [4]. On the same counts, the results for “UUGUUGUAUGUAGGAUAUGCAUGUUAUUAUUAUGCAGAAGGACAUGAGGAUCACCCAUGUGUAUUAUUAUUAUAUAUUAUAUAU” are 20.9 nM and 23.3 nM.

“GAUGUUCUGGUCAGGAUAUGCAUCCGUCGGCCGGAGCAGAAGGGACAUGAGGAUCACCCAUGUGCGGGUACAAA”: the “apparent Kd” value reads like this: under setting [3], 38.7 nM; under setting [4], 38.3 nM. For the sequence “AAAGACAGACAUGAGGAUCACCCAUGUUACGAAGAUACUGGGAGAAGGGCGAUUGCAAAGCAAUCGCAGGAUAUUCGUAUUGUC”, the “apparent Kd” value reads like this: under setting [1], 25.8 nM; under setting [2], 13.2 nM. With “UUAUGAGAGCAGGAUAUCUUAUAUUUUUAUUAAAGAGAAGGGCUCACAUGAGGAUCACCCAUGUGGUCCUAGAU”, the “apparent Kd” value runs as follows: under setting [3], 55.9 nM; under setting [4], 598 nM. For “GCAAGAAUAGGAUAUACACCGUGUCAGCUUUUAUAUAUCGCACAUGAGGAUCACCCAUGUAGAAGGGUUCUCUG”, in that order: 420 nM and 353 nM. On the same counts, the results for “AUAUAGUCAGGAUAUCGAAAUAUAUAUUAAUAUAUAUAAUACGAGAAGGGACAUGAGGAUCACCCAUGUAGUAA” are 25.7 nM and 31.1 nM. For the sequence “CUAUGAAGAAUAGGAUAUUCGAUCAUGAGGAUAGAAGAAGGGUUACAUGAGGAUCACCCAUGUAUGCACAUGAGGAUCCCUUAG”, the “apparent Kd” value under setting [3] was 167 nM and the “apparent Kd” value under setting [4] worked out at 195 nM.

For “AGCGAACAGGCUAACAUGAGGAUCACCCAUGUGGACUCAUGGUAGGAUAUCGGGAAGGAGGAAACCGAGAAGGGCCGGUGAGCG”, the “apparent Kd” value under setting [1] is 150 nM and the “apparent Kd” value under setting [2] was 70.8 nM. As to “GCCUCAGAAUUAAUUGUGAGAGGCAGAAGGCUAUAUCUCGUGUUAAACAUGAGGAUCACCCAUGUAGAGGAUAUGCUAUUACAG”, the “apparent Kd” value runs as follows: under setting [3], 9.3 nM; under setting [4], 10.6 nM. With “AAUAGCUAAGGAUAUACAUGAGGAUCACCCAUGUAAAACACUACUUGGAACCGCCUCGGUAGAAGGUAGAAAAU”, the “apparent Kd” value under setting [4] is 22.3 nM.

For “AACGUGUCAGGAUAUGCUGCUCGUCACGAAAGUGAUGAGUAGCAGAAGGGACAUGAGGAUCACCCAUGUAAAGA”, the “apparent Kd” value under setting [3] amounted to 153 nM and the “apparent Kd” value under setting [4] is 101 nM. On to “UGAUAACAUGUAGGAUAUCCAGCAUUGACCAUCGGAGAAGGACAUGAGGAUCACCCAUGUACCGAUACAAUGGGAUAACGCAAU”, for which the “apparent Kd” value was 15.4 nM under setting [3] and 18 nM under setting [4]. On the same counts, the results for “AAAACGCAAGGAUAUACAUGAGGAUCACCCAUGUAGACAAUAUAAAGGGUCUCACCAUGUAGAAGGUGCUACCC” are 21.3 nM and 16.5 nM. As to “GUGGCACAUGAGGAUCACCCAUGUCAGGAUAUCGCGUGGUUUUUUGCGGCCGCGCGCGCGAGAAGGGACGUCUU”, the “apparent Kd” value under setting [3] came to 39.2 nM and the “apparent Kd” value under setting [4] was determined as 38.1 nM.
